Measured values from ChEMBL document CHEMBL1155975, “Pentacyclo-undecane derived cyclic tetra-amines: synthesis and evaluation as potent anti-tuberculosis agents” (Eur J Med Chem, 2009).
Values after ≈ are worked out from the molar mass of the structure shown.

Assays:
[1] = test system: Mycobacterium tuberculosis; assay: Antimycobacterial activity against Mycobacterium tuberculosis H37Rv after 21 days by broth macrodilution method; assay type: functional; details: 504 h
Outline: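 Triplicate tubes of Middlebrook 7H9 broth with casitone, glycerol and 10% OADC; methanol-dissolved compounds diluted twofold, 128–0.125 µg/mL. Inoculum from log-phase H37Rv, adjusted to McFarland 1 and diluted to 1 × 10^5 CFU/mL, 500 µL per tube. Compound-free and solvent controls included. Aerobic incubation at 37 °C, tubes read macroscopically every 7 days to day 21 for MIC.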

[2] = Cytotoxicity against MDBK cells after 48 hrs by MTT assay; assay type: cell-based; details: Bos taurus
Outline: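 MDBK monolayers were grown in RPMI 1640 with 10% heat-inactivated FBS and pen/strep. Cells were seeded at 5 × 10^4 per well, settled 6 h, then exposed 42 h at 37 °C to compounds in 1% methanol diluted in media; the vehicle served as the 100% viability control. MTT was added for 3 h and formazan read at 570 nm. Runs were quintuplicate, repeated on two days; % cytotoxicity = 100 − (OD sample/OD control × 100).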

[3] = test system: Mycobacterium tuberculosis; assay: Antimycobacterial activity against Mycobacterium tuberculosis XDR infected in MDBK by BACTEC analysis; assay type: functional
Outline: (§1)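 Radiometric BACTEC 460 TB. Cultures were grown at 37 °C with stirring, inoculated into BACTEC vials at OD ~0.16 and grown to GI 500 (±50) as the primary culture. Compounds were diluted in methanol to 8–0.03125 µg/mL final. GI was recorded every 24 h, and a daily ΔGI >10 counted as growth. Strains were H37Rv (ATCC 25618) and XDR strain X194.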

[4] = test system: Mycobacterium tuberculosis; assay: Antimycobacterial activity against Mycobacterium tuberculosis H37Rv infected in MDBK by BACTEC analysis; assay type: functional; outline: as §1

Row | Compound | MIC [1] | IC50 [2] | MIC [3] | MIC [4]
1 | OCCN(CCC12OC3(CCN(CCO)Cc4ccccc4)C4C5CC(C6C5C3C61)C42)Cc1ccccc1 (centres undefined) | 248 µM (≈ 128 µg/mL) | – | – | –
2 | C1CNCCN(CCC23OC4(CCN5CCCNCC5)C5C6CC(C7C6C4C72)C53)C1 (centres undefined) | 155 µM (≈ 64 µg/mL) | – | – | –
3 | c1ccc(CNCCC23OC4(CCNCc5ccccn5)C5C6CC(C7C6C4C72)C53)nc1 (centres undefined) | 298 µM (≈ 128 µg/mL) | – | – | –
4 | CC(C)=CCC/C(C)=C/CC/C(C)=C\CN1CCN(CCC23OC4(CCN5CCN(C/C=C(\C)CC/C=C(\C)CCC=C(C)C)CC5)C5C6CC(C7C6C4C72)C53)CC1 (centres undefined) | 5.04 µM (≈ 4 µg/mL) | 24 µM | 0.63 µM | 0.32 µM (≈ 0.254 µg/mL)
5 | CC(C)=CCC/C(C)=C\CN1CCN(CCC23OC4(CCN5CCN(C/C=C(\C)CCC=C(C)C)CC5)C5C6CC(C7C6C4C72)C53)CC1 (centres undefined) | 6.09 µM (≈ 4 µg/mL) | 30 µM | 1.52 µM | 0.76 µM (≈ 0.499 µg/mL)
6 | O=C(c1ccc([N+](=O)[O-])o1)N1CCN(CCC23OC4(CCN5CCN(C(=O)c6ccc([N+](=O)[O-])o6)CC5)C5C6CC(C7C6C4C72)C53)CC1 (centres undefined) | 24.1 µM (≈ 16 µg/mL) | – | – | > 12.1 µM
7 | O=C(c1ccc([N+](=O)[O-])o1)N1CCCN(CCC23OC4(CCN5CCCN(C(=O)c6ccc([N+](=O)[O-])o6)CC5)C5C6CC(C7C6C4C72)C53)CC1 (centres undefined) | 23.2 µM (≈ 16 µg/mL) | – | – | > 11.6 µM
8 | c1ccc(CN2CCCN(CCC34OC5(CCN6CCCN(Cc7ccccc7)CC6)C6C7CC(C8C7C5C83)C64)CC2)cc1 (centres undefined) | 108 µM (≈ 64.1 µg/mL) | – | – | –
9 | CCCCCCCCCCN1CCN(CCC23OC4(CCN5CCN(CCCCCCCCCC)CC5)C5C6CC(C7C6C4C72)C53)CC1 (centres undefined) | – | 25 µM | 0.75 µM | –
10 | O=C(c1ccccc1)N1CCN(CCC23OC4(CCN5CCN(C(=O)c6ccccc6)CC5)C5C6CC(C7C6C4C72)C53)CC1 (centres undefined) | 216 µM (≈ 128 µg/mL) | – | – | –
11 | c1ccc(CN2CCN(CCC34OC5(CCN6CCN(Cc7ccccc7)CC6)C6C7CC(C8C7C5C83)C64)CC2)cc1 (centres undefined) | 113 µM (≈ 64 µg/mL) | – | – | –
12 | NCC[C@H](O)C(=O)N[C@@H]1C[C@H](N)[C@@H](O[C@H]2O[C@H](CN)[C@@H](O)[C@H](O)[C@H]2O)[C@H](O)[C@H]1O[C@H]1O[C@H](CO)[C@@H](O)[C@H](N)[C@H]1O [AMIKACIN] | – | – | > 5 µg/mL | –
13 | CC[C@@H](CO)NCCN[C@@H](CC)CO [ETHAMBUTOL] | 19.6 µM (≈ 4 µg/mL) | – | > 2.5 µg/mL | –
14 | NNC(=O)c1ccncc1 [ISONIAZID] | – | – | > 0.2 µg/mL | –
15 | NC[C@H]1O[C@H](O[C@H]2[C@H](O)[C@@H](O[C@H]3O[C@H](CO)[C@@H](O)[C@H](N)[C@H]3O)[C@H](N)C[C@@H]2N)[C@H](O)[C@@H](O)[C@@H]1O [KANAMYCIN] | – | – | > 5 µg/mL | –
16 | CC1COc2c(N3CCN(C)CC3)c(F)cc3c(=O)c(C(=O)O)cn1c23 (centres undefined) [OFLOXACIN] | – | – | > 2 µg/mL | –
17 | CO[C@H]1/C=C/O[C@@]2(C)Oc3c(C)c(O)c4c(O)c(c(/C=N/N5CCN(C)CC5)c(O)c4c3C2=O)NC(=O)/C(C)=C\C=C\[C@H](C)[C@H](O)[C@@H](C)[C@@H](O)[C@@H](C)[C@H](OC(C)=O)[C@@H]1C [RIFAMPIN] | – | – | > 1 µg/mL | –
18 | CC(C)=CCC/C(C)=C/CNCCNC1C2CC3CC(C2)CC1C3 (centres undefined) [SQ109] | – | 26 µM | – | 0.63 µM (≈ 0.208 µg/mL)
